In ChEMBL document CHEMBL4813918, “From off-to on-target: New BRAF-inhibitor-template-derived compounds selectively targeting mitogen activated protein kinase kinase 4 (MKK4)” (Eur J Med Chem, 2021):

Assays:
[1] = target: Mitogen-activated protein kinase kinase kinase kinase 5 (Homo sapiens) (UniProt Q9Y4K4); test: Binding affinity to wild type partial length human MAP4K5 (M1 to P297) expressed in Bacterial expression system assessed as residual activity at 100 nM measured by Kinomescan assay relative to control
[2] = target: T1, Dual specificity mitogen-activated protein kinase kinase 7 (Homo sapiens) (UniProt O14733); test: Binding affinity to wild type full length human MKK7 (M1 to R419 residues) expressed in mammalian expression system assessed as residual activity at 100 nM measured by Kinomescan assay
T1 sequence (whole entry): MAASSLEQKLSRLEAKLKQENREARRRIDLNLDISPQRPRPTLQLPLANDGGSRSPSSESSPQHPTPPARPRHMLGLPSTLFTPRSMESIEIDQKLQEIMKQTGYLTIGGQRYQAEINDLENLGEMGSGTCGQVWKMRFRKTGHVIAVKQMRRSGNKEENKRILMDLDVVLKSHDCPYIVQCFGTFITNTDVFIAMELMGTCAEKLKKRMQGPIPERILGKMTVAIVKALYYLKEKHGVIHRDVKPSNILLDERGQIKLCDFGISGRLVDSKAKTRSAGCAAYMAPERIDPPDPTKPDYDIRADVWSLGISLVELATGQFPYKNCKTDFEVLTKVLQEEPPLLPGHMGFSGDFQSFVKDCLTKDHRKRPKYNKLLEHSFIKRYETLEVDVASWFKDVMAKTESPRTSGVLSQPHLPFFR

[3] = target: Mitogen-activated protein kinase kinase kinase 20 (Homo sapiens) (UniProt Q9NYL2); test: Binding affinity to wild type partial length human ZAK (M1 to L331) expressed in bacterial expression system assessed as residual activity at 100 nM measured by Kinomescan assay
[4] = target: T2, Dual specificity mitogen-activated protein kinase kinase 4 (Mus musculus, UniProt P47809); test: Binding affinity to GST tagged mouse MKK4 expressed in Escherichia coli expression system measured by Kinomescan assay
T2 sequence (P47809 whole entry): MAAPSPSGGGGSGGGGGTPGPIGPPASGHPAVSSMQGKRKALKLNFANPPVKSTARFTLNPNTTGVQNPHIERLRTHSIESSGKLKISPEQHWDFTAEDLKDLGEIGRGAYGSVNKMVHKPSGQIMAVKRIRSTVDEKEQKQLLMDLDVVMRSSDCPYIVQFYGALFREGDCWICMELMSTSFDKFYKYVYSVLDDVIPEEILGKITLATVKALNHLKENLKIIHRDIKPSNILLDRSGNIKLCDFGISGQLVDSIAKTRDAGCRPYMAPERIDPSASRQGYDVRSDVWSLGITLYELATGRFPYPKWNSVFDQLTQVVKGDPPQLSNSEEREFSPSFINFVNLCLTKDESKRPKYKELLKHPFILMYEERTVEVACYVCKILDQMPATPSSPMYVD
Summary of the method: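 Competition binding: compound competes with an immobilized multikinase inhibitor for the site on DNA-tagged MKK4. Bound kinase is quantified by qPCR. Kd values are determined in duplicate.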

Mitogen-activated protein kinase kinase kinase 20 (Homo sapiens), sequence (Q9NYL2 2-800 limits assumed): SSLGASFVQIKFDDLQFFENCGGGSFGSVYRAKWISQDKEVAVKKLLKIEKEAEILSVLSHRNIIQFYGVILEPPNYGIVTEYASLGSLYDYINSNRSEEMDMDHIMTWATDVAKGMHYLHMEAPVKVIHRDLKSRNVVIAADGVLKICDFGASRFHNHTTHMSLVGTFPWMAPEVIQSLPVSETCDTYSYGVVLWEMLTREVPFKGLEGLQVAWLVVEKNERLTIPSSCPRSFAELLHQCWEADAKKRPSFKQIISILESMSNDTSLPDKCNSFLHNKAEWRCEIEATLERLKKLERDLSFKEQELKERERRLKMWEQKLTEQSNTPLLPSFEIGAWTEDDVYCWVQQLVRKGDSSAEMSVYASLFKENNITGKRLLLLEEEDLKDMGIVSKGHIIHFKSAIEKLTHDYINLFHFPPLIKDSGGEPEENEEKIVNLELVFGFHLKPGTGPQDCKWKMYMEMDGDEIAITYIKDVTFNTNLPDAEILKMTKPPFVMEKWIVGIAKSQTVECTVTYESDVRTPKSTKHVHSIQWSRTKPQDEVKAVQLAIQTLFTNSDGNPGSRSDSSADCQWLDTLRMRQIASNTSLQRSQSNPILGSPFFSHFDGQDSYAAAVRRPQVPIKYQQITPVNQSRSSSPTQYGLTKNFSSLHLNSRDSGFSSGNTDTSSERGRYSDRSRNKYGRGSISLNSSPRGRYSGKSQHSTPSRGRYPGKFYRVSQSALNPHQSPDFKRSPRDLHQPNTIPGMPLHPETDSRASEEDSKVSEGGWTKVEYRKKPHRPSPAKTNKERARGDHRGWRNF
Mitogen-activated protein kinase kinase kinase kinase 5 (Homo sapiens), sequence (Q9Y4K4 whole entry, looked up, the tested form may be a part): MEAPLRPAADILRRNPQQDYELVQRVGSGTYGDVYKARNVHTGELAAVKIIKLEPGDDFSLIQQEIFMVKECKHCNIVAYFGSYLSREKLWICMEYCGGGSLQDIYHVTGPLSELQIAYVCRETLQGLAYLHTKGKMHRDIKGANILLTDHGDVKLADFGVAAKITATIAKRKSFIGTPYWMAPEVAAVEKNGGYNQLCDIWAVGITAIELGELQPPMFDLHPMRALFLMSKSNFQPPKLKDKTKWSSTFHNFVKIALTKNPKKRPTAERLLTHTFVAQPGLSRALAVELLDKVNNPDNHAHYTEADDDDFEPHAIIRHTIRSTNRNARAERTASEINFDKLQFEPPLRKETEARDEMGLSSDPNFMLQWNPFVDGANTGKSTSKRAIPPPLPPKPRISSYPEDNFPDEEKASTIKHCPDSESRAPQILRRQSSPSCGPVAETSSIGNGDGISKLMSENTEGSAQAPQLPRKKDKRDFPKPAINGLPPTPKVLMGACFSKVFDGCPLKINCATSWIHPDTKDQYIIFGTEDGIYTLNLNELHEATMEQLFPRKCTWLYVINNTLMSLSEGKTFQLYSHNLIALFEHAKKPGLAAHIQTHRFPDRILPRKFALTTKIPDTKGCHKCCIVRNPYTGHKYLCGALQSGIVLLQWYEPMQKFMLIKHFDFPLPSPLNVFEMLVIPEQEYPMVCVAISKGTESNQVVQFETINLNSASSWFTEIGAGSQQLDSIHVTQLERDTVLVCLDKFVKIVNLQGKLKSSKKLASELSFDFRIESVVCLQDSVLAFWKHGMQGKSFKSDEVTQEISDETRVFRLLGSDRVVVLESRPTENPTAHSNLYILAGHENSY

| SMILES | Activity [1] | Activity [2] | Activity [3] | Kd [4] |
| --- | --- | --- | --- | --- |
| COc1ncc(-c2cnc3[nH]cc(C(=O)c4cccc(NS(=O)(=O)Cc5ccccc5)c4F)c3c2)cn1 | 86% | 70% | 38% | 0.85 nM |
| CCCS(=O)(=O)Nc1ccc(F)c(C(=O)c2c[nH]c3ncc(-c4ccc(Cl)cc4)cc23)c1F [VEMURAFENIB] | 48% | 100% | 5.3% | 8.2 nM |
| O=C(c1cccc(NS(=O)(=O)Cc2ccccc2)c1F)c1c[nH]c2ncc(-c3cnc(C4CC4)nc3)cc12 | 82% | 86% | 80% | 1.1 nM |
| O=C(c1cccc(NS(=O)(=O)Cc2ccccc2)c1F)c1c[nH]c2ncc(-c3cc4c(cc3Cl)OCCO4)cc12 | 98% | 100% | 94% | 3.5 nM |
| CCCS(=O)(=O)Nc1ccc(F)c(C(=O)c2c[nH]c3ncc(-c4ccc(C)cc4)cc23)c1F | 28% | 89% | 0.85% |  |
| COc1ccc(-c2cnc3[nH]cc(C(=O)c4cccc(NS(=O)(=O)Cc5ccccc5)c4F)c3c2)c(Cl)c1 | 79% | 100% | 87% |  |
| CCCS(=O)(=O)Nc1ccc(F)c(C(=O)c2c[nH]c3ncc(-c4cc5c(cc4Cl)OCCO5)cc23)c1F | 98% | 97% | 20% |  |
| CCCS(=O)(=O)Nc1ccc(F)c(C(=O)c2c[nH]c3ncc(-c4cc5c(cc4Cl)OCO5)cc23)c1F | 99% | 100% | 26% |  |
| CS(=O)(=O)Nc1cccc(C(=O)c2c[nH]c3ncc(-c4ccc(Cl)cc4)cc23)c1F | 78% | 81% | 27% |  |
| Cc1nc(NC(C)CO)c2c(n1)[nH]c1ccc(O)cc12 (centres undefined) | 95% | 100% | 81% |  |
| O=C(c1cccc(NS(=O)(=O)Cc2ccccc2)c1F)c1c[nH]c2ncc(-c3cc4c(cc3Cl)OCO4)cc12 | 66% | 100% | 80% |  |
| CCCS(=O)(=O)Nc1ccc(F)c(C(=O)c2c[nH]c3ncc(-c4ccc(OC)cc4OC)cc23)c1F | 84% | 87% | 1.6% |  |
| CCCS(=O)(=O)Nc1ccc(F)c(C(=O)c2c[nH]c3ncc(-c4ccc(OC)cc4Cl)cc23)c1F | 100% | 100% | 18% |  |
| Oc1ccc(-c2ncnc3[nH]c4ccc(O)cc4c23)cc1 | 92% | 100% | 84% |  |
| CCS(=O)(=O)Nc1ccc(F)c(C(=O)c2c[nH]c3ncc(-c4ccc(Cl)cc4)cc23)c1F | 82% | 89% | 8.3% |  |
| CCCS(=O)(=O)Nc1ccc(F)c(C(=O)c2c[nH]c3ncc(-c4cnccn4)cc23)c1F | 75% | 83% | 11% |  |
| CCCS(=O)(=O)Nc1ccc(F)c(C(=O)c2c[nH]c3ncc(-c4ccc(F)cc4)cc23)c1F | 67% | 100% | 0.9% |  |
| CCCCCS(=O)(=O)Nc1ccc(F)c(C(=O)c2c[nH]c3ncc(-c4ccc(Cl)cc4)cc23)c1F | 98% | 89% | 55% |  |
| CCCS(=O)(=O)Nc1ccc(F)c(C(=O)c2c[nH]c3ncc(-c4cccs4)cc23)c1F | 48% | 98% | 2.9% |  |
| CCCS(=O)(=O)Nc1ccc(F)c(C(=O)c2c[nH]c3ncc(-c4ccc(OC)c(OC)c4)cc23)c1F | 14% | 84% | 18% |  |
